In ChEMBL document CHEMBL4715736, “Identification of anticancer agents based on the thieno[2,3-b]pyridine and 1H-pyrazole molecular scaffolds” (2016):

These molecules were tested on PC-3 (assay: Growth inhibition of human PC-3 cells assessed as cell growth at 100 uM incubated for 48 hrs by sulforhodamine B assay relative to control). Conditions: read-out: Activity.
Format: functional
In the case of `Cc1cccc(NC(=O)c2sc3nc4c(cc3c2N)C(=O)CCC4)c1`, the growth at 100 µM is reported as -26%.

Each molecule was assayed on K562 (assay: Growth inhibition of human K562 cells incubated for 48 hrs by sulforhodamine B assay). Conditions: not given.
Format: functional
Method in brief: (§1)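 NCI60 panel at the NCI Developmental Therapeutics Program. Only compounds active in the 10 µM screen went to dose-response testing. GI50, the concentration giving 50% of maximal inhibition of proliferation, and TGI, the concentration giving total growth inhibition, were derived from the dose-response curves.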
For `Cc1cccc(NC(=O)c2sc3nc4c(cc3c2N)C(=O)CCC4)c1`, the GI50 was 0.144 µM, the LC50 (concentration killing 50% of cells) was greater than 100 µM and the TGI was greater than 100 µM.

The molecules below were run on RXF 393 (assay: Growth inhibition of human RXF 393 cells incubated for 48 hrs by sulforhodamine B assay). Conditions: not given.
Format: functional
Method in brief: (§2)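 NCI DTP 60-line human tumour panel. Dose-response curves were run only for ligands active in the initial 10 µM screen. GI50 (concentration giving 50% of maximal inhibition of proliferation) and TGI (concentration giving total growth inhibition) were derived from these curves.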
`Cc1cccc(NC(=O)c2sc3nc4c(cc3c2N)C(=O)CCC4)c1` gave a GI50 of 0.167 µM and a TGI of no less than 100 µM.

Same assay, conditions: read-out: LC50 (the source's name)
For `Cc1cccc(NC(=O)c2sc3nc4c(cc3c2N)C(=O)CCC4)c1`, the CC50 was greater than 100 µM.

These molecules were tested on A498 (assay: Growth inhibition of human A498 cells assessed as cell growth at 100 uM incubated for 48 hrs by sulforhodamine B assay relative to control). Conditions: read-out: Activity.
Format: functional
Method in brief: (§3)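 NCI Developmental Therapeutics Program NCI60 panel. Compounds that were active in the 10 µM one-dose screen went on to dose–response testing. Growth at each concentration is expressed relative to untreated control (100%). GI50 (concentration giving 50% of maximal inhibition of proliferation) and TGI (concentration giving total growth inhibition) were derived from the curves.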
Molecule `Cc1cccc(NC(=O)c2sc3nc4c(cc3c2N)C(=O)CCC4)c1` has a growth at 100 µM of -53%.

Each molecule was assayed on SN12C (assay: Growth inhibition of human SN12C cells assessed as cell growth at 1 uM incubated for 48 hrs by sulforhodamine B assay relative to control). Conditions: read-out: Activity.
Format: functional
`Cc1cccc(NC(=O)c2sc3nc4c(cc3c2N)C(=O)CCC4)c1` gave a growth at 1 µM of 42%.

These molecules were tested on M14 (assay: Growth inhibition of human M14 cells assessed as cell growth at 100 uM incubated for 48 hrs by sulforhodamine B assay relative to control). Conditions: read-out: Activity.
Format: functional
`Cc1cccc(NC(=O)c2sc3nc4c(cc3c2N)C(=O)CCC4)c1` showed a growth at 100 µM of -48%.

Each molecule was assayed on SNB-75 (assay: Growth inhibition of human SNB-75 cells assessed as cell growth at 0.1 uM incubated for 48 hrs by sulforhodamine B assay relative to control). Conditions: read-out: Activity.
Format: functional
`Cc1cccc(NC(=O)c2sc3nc4c(cc3c2N)C(=O)CCC4)c1` was tested, and the growth at 0.1 µM was 75%.

What follows are molecules tested on HCT-15 (assay: Growth inhibition of human HCT-15 cells assessed as cell growth at 0.1 uM incubated for 48 hrs by sulforhodamine B assay relative to control). Conditions: read-out: Activity.
Format: functional
For `Cc1cccc(NC(=O)c2sc3nc4c(cc3c2N)C(=O)CCC4)c1`, the growth at 0.1 µM was 48%.

The molecules below were run on RPMI-8226 (assay: Growth inhibition of human RPMI-8226 cells assessed as cell growth at 0.1 uM incubated for 48 hrs by sulforhodamine B assay relative to control). Conditions: read-out: Activity.
Format: functional
`Cc1cccc(NC(=O)c2sc3nc4c(cc3c2N)C(=O)CCC4)c1` showed a growth at 0.1 µM of 94%.

Each molecule was assayed on MDA-MB-435 (assay: Growth inhibition of human MDA-MB-435 cells assessed as cell growth at 0.1 uM incubated for 48 hrs by sulforhodamine B assay relative to control). Conditions: read-out: Activity.
Format: functional
`Cc1cccc(NC(=O)c2sc3nc4c(cc3c2N)C(=O)CCC4)c1` was tested, and the growth at 0.1 µM was 4%.

These molecules were tested on MDA-MB-435 (assay: Growth inhibition of human MDA-MB-435 cells assessed as cell growth at 0.01 uM incubated for 48 hrs by sulforhodamine B assay relative to control). Conditions: read-out: Activity.
Format: functional
`Cc1cccc(NC(=O)c2sc3nc4c(cc3c2N)C(=O)CCC4)c1` gave a growth at 0.01 µM of 87%.

The molecules below were run on T47D (assay: Growth inhibition of human T47D cells incubated for 48 hrs by sulforhodamine B assay). Conditions: not given.
Format: functional
Method in brief: as §2
Work on `Cc1cccc(NC(=O)c2sc3nc4c(cc3c2N)C(=O)CCC4)c1` yielded a TGI greater than 100 µM.

Same assay, conditions: read-out: LC50 (the source's name)
`Cc1cccc(NC(=O)c2sc3nc4c(cc3c2N)C(=O)CCC4)c1` showed a CC50 greater than 100 µM.

What follows are molecules tested on NCI/ADR-RES (assay: Growth inhibition of human NCI/ADR-RES cells incubated for 48 hrs by sulforhodamine B assay). Conditions: not given.
Format: functional
Method in brief: as §1
`Cc1cccc(NC(=O)c2sc3nc4c(cc3c2N)C(=O)CCC4)c1` was tested, and the GI50 was 0.23 µM and the TGI was no less than 100 µM.

Same assay, conditions: read-out: LC50 (the source's name)
In the case of `Cc1cccc(NC(=O)c2sc3nc4c(cc3c2N)C(=O)CCC4)c1`, the CC50 is reported as greater than 100 µM.

Each molecule was assayed on A498 (assay: Growth inhibition of human A498 cells assessed as cell growth at 1 uM incubated for 48 hrs by sulforhodamine B assay relative to control). Conditions: read-out: Activity.
Format: functional
Method in brief: as §3
Work on `Cc1cccc(NC(=O)c2sc3nc4c(cc3c2N)C(=O)CCC4)c1` yielded a growth at 1 µM of -11%.

The molecules below were run on SK-MEL-2 (assay: Growth inhibition of human SK-MEL-2 cells assessed as cell growth at 1 uM incubated for 48 hrs by sulforhodamine B assay relative to control). Conditions: read-out: Activity.
Format: functional
`Cc1cccc(NC(=O)c2sc3nc4c(cc3c2N)C(=O)CCC4)c1` showed a growth at 1 µM of 17%.

What follows are molecules tested on A549 (assay: Growth inhibition of human A549/ATCC cells assessed as cell growth at 0.1 uM incubated for 48 hrs by sulforhodamine B assay relative to control). Conditions: read-out: Activity.
Format: functional
Method in brief: as §3
`Cc1cccc(NC(=O)c2sc3nc4c(cc3c2N)C(=O)CCC4)c1` gave a growth at 0.1 µM of 78%.

These molecules were tested on COLO 205 (assay: Growth inhibition of human COLO 205 cells incubated for 48 hrs by sulforhodamine B assay). Conditions: not given.
Format: functional
Method in brief: as §3
For `Cc1cccc(NC(=O)c2sc3nc4c(cc3c2N)C(=O)CCC4)c1`, the GI50 was 0.197 µM, the LC50 (concentration killing 50% of cells) was greater than 100 µM and the TGI was no less than 100 µM.

What follows are molecules tested on UACC-257 (assay: Growth inhibition of human UACC-257 cells assessed as cell growth at 0.1 uM incubated for 48 hrs by sulforhodamine B assay relative to control). Conditions: read-out: Activity.
Format: functional
In the case of `Cc1cccc(NC(=O)c2sc3nc4c(cc3c2N)C(=O)CCC4)c1`, the growth at 0.1 µM is reported as 58%.
